From the RNAGym collection of RNA variant scans (doi:10.1126/science.aae0568)
Variants at the floor of the assay were thinned out.

B1: tRNA (parent)
chain: GUUCCGUUGGCGUAAUGGUAACGCGUCUCCCUCCUAAGGAGAAGACUGCGGGUUCGAGUCCCGUACGGAACG

Variants of: B1
Experiment: yeast fitness relative to wild type (ratio to wild type); higher = fitter; tRNA-Arg(CCU), competitive growth, 37 C, YPD
Method in brief: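 Variants of the tRNA-Arg(CCU) gene, chemically synthesised with a 3% per-site mutation rate at 69 sites, were placed at the native genomic locus in Saccharomyces cerevisiae. The pooled strains were competed in YPD at 37°C for 24 hours in six parallel replicates. Gene amplicons from the start population and from each end population were read by 100-nucleotide paired-end sequencing. Darwinian fitness relative to wild type came from changes in genotype frequencies; genotypes needed ≥ 100 starting reads, and estimates < 0.5 were set to 0.5.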

Variant	yeast fitness
C5A U19C U26G A36C	0.571
C5A U19A G38C A57C C62U	≤ 0.5
C5G A14C G44C	≤ 0.5
C5A U35G G41A G56A A70C	0.543
C5A U8G A37U G51A G52C A57G U59C	0.52
C5A U16C C33U G63C	≤ 0.5
C5G A14C C29A C31G A36G U54A	≤ 0.5
C5G A14G C33A G56A U59C C61A	≤ 0.5
C5A U13C C29U	≤ 0.5
C5A U13G C24G C31A	0.514
C5A U13A A70C	≤ 0.5
C5G A20G	0.965
C5A U13A A45C A69C	0.542
C5G A20C U28C C29A A36U A40U C49G	≤ 0.5
C5G A15G C27G U28A U32A A45G C46U	0.573
C5A U13G U32A A42U G52A U54A C60G	0.649
C5G A15C C46U U53G A57C	0.588
C5G A15G U28C C30U A69U	≤ 0.5
C5G A15C A42C	0.584
C5A U16C A42U	0.672
C5A U8C C11A A15G C27U A42U C61A C62U	0.502
C5A U32A A36C	≤ 0.5
C5A U53A	0.722
C5A U16C U59G C66U	0.533

Variant	yeast fitness
C5A U8C G38A C62G	0.643
C5G A15G C27G C30A	≤ 0.5
C5G A20C C24U G68A	≤ 0.5
C5G A14G G17A A20G U32C G56C C60G	≤ 0.5
C5A U35G	0.636
C5A U35A	0.73
C5A U13C U19C C33G	≤ 0.5
C5G A15G U16A A20G U28A C30A C33A A36U G50A C66U	≤ 0.5
C5A U35C G44A G48C C55G A69U	0.56
C5G A15G A36G A43G	0.593
C5G A14C A36C A45C G48A	≤ 0.5
C5G A15G C24G U32A C34G C66U	≤ 0.5
C5A U26A C31A C49U	≤ 0.5
C5A U16A A42C	≤ 0.5
C5A U8C U13C A40G	0.522
C5G A15U C30A C31A C49U C66G	≤ 0.5
C5G A15U G41C C55A	≤ 0.5
C5A U19A C66U	0.66
C5G A14U C60A	≤ 0.5
C5A U32C A65C	0.68
C5G A14G A65U	0.538
C5A U16A A45U	0.593
C5G A14U A43G G67C	0.56
C5G A14C U16A C30U G38C G41C C66U	≤ 0.5

Variant	yeast fitness
C5G A14U U28C C46G C61U	≤ 0.5
C5G A15U G44C G50A U54A	≤ 0.5
C5G A14U C29U C33G A43U U54C	≤ 0.5
C5A U35G A69C	≤ 0.5
C5A U8C G52A G58C	≤ 0.5
C5A U32G C49G	≤ 0.5
C5G A15G A36G A43G G56A	≤ 0.5
C5A U26A C33A A43C G56C	0.597
C5A U35C A57C	≤ 0.5
C5A U19A A57U	0.561
C5G A15C G48C G68U	≤ 0.5
C5G A14C A37G G52U C62G	≤ 0.5
C5G A14G G63C	≤ 0.5
C5A U53C C62U	≤ 0.5
C5A U8C A21G A45C U47G G56C	≤ 0.5
C5A U32A A36C A70G	≤ 0.5
C5A U19A C62A A69U	≤ 0.5
C5G A20C G39C C62U G63C	≤ 0.5
C5G A14C A37G C46U G68C	≤ 0.5
C5G A14U G18A A21U C31U C60U C61U C66G	≤ 0.5
C5A U13C	0.926
C5A U19A	0.843
C5A U35G G41A G56A	≤ 0.5
C5G A15U A40U G67C	≤ 0.5

Variant	yeast fitness
C5A U28G	0.609
C5G A14C C29A C31G U54A A70G	0.531
C5G A15G U16A A20G U28A C30A C33A A36U G63A A69C	≤ 0.5
C5G A15C A42C G52A U53A	≤ 0.5
C5G A14G C24G A40U G48C C60U A69C	0.601
C5G A14U G38C G39C C61U	≤ 0.5
C5A U32C C60U C61G	≤ 0.5
C5G A15C U28A G41C U64G	≤ 0.5
C5G A14G C33A G56A C61A	0.583
C5G A14U A37U A45C	≤ 0.5
C5G A15U C46U	0.594
C5G A14C G18A A40G C46U C49U U53A	≤ 0.5
C5G A14C A37G C62G	0.561
C5A U54C	0.722
C5A U47A C55A G68A	≤ 0.5
C5G A15G U16A A20G U28A C30A C33A A36U A69C	0.578
C5G A15G U16A A20G U28A C30A C33A A36U A69U	≤ 0.5
C5G A14U G25A G48C C61A C62U	≤ 0.5
C5G A14G G44C C62U C66U A69C	≤ 0.5
C5A U16G C27U C29U A36U G41A	0.589
C5A U28A A40U C61G	≤ 0.5
C5G A15U C24A	0.654
C5A U28C G63C	0.534
C5G A15G A36G A45C G50U	≤ 0.5

Variant	yeast fitness
C5A U13C C29U C66U	0.549
C5A U54C A70U	0.532
C5A U54G A65U	≤ 0.5
C5A U13A C30G A69C	≤ 0.5
C5A U54C A65U	≤ 0.5
C5G A14C G18A U19C A43G A45C C46U	≤ 0.5
C5A U19A C30G	0.594
C5A U19A A20C C24G C34G	≤ 0.5
C5A U8C A21G A45C G56C C66U	≤ 0.5
C5G A14U U16C G18C U32A	0.556
C5G A15U G58A G67A	0.626
C5G A14U G38A A40U G50C C60G A70G	≤ 0.5
C5G A15G U16A A20G U28A C30A C33A A36U A70U	≤ 0.5
C5A U35G G41A G56A C66U	≤ 0.5
C5G A14C G18A C49U	≤ 0.5
C5A U16C A42U A57G	≤ 0.5
C5G A14G C27G	≤ 0.5
C5G A15G C66U	≤ 0.5
C5G A14U	0.607
C5G A14C	0.625
C5G A14C C29A C31G G56A	≤ 0.5
C5G A15U C29G U59G	≤ 0.5
C5A U8C U35C G44A G48C C55G A69U	≤ 0.5
C5A U13A U59A U64G	≤ 0.5

Variant	yeast fitness
C5G A14U C49U C61U	≤ 0.5
C5G A14U U16C G18A A21U A42G G68A	≤ 0.5
C5A U28G A65U	≤ 0.5
C5G A14C C30U	≤ 0.5
C5G A14U U16C G18C U32A C62U	≤ 0.5
C5G A20C C27A G39A C61G	≤ 0.5
C5A U26A	0.717
C5G A20C C31G A37U	0.617
C5G A15G U16A A20G U28A C30A C33A A36U A65U A69C	≤ 0.5
C5G	0.992
C5G A15U G41A G58A	≤ 0.5
C5A U16A C62U	≤ 0.5
C5G A15G U28C A45C	≤ 0.5
C5G A15G U16A A20G U28A C30A C33A A36U	0.553
C5A U19A C27U C55U	≤ 0.5
C5A U13G C34G C62G	≤ 0.5
C5G A15C C29A C61G	≤ 0.5
C5G A14C C29A C31G U54G	≤ 0.5
C5G A14C C29A C31G U54A	0.638
C5G A14C C30U C49U C61A	≤ 0.5
C5A U35G G68C	≤ 0.5
C5A U28C C30U A36C A42G	≤ 0.5
C5A U8C C11U G18A C31A A37U G67C	≤ 0.5
C5G A15G U28A A57C C66G	≤ 0.5

Variant	yeast fitness
C5A U16A G17A A42C	≤ 0.5
C5G A20C C29G	0.538
C5A U13G C34G A45U	0.619
C5A U35C G44A G48C	≤ 0.5
C5G A14U G67A	0.612
C5A U8G U19C A37U G51A G52C U59C	≤ 0.5
C5A U16C A21C C33U A40G G63C	≤ 0.5
C5G A14U G25A G48C C61A	0.528
C5G A14U C24U C55G A70U	≤ 0.5
C5A U47C G51A A65C	≤ 0.5
C5G A20C C34G	≤ 0.5
C5G A20C C31A	0.55
C5A U19A G38C U53C C61G G67A A69C	≤ 0.5
C5G A15C C22A	0.627
C5A U53A U59A A69U	0.712
C5G A14C A37G A69U	≤ 0.5
C5G A14C C31G	≤ 0.5
C5A U35C G44A G48C C55G C66G	≤ 0.5
C5G A14C C29U C33G A65C	≤ 0.5
C5A U32A	0.784
C5A U32C	0.928
C5A U47A	0.786
C5G A15G A42C	0.544
